# Screens: PubChem BioAssay, several laboratories
# This is a sample that favours compounds with a hit; in the whole collection about 2.2% have one here.
# Ec RNAP inh = inhibitors of Escherichia coli RNA polymerase; P0A8V2; E. coli RNA polymerase, fluorescence transcription assay; inhibition, %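 (tested at 10 µM)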; actives 0.2% (n = 62,000); AID 559; in the data active = inhibition above about 20%;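 also: 0% = enzyme without compound and 100% = no enzyme blank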
# TNAP act DEA = activates human TNAP at intermediate phosphate acceptor concentration. activation factor at 20 µM. P05186. 64,000 tested, under 10 active. AID 813. purified TNAP, CDP-star luminescence, 100 mM DEA, 30 min; active compounds read high; scale: 0 levamisole-inhibited, 1 vehicle-only enzyme;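 active = activation factor of at least 2 at 20 µM, relative to controls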
# Target sequence (P05186 whole entry, looked up): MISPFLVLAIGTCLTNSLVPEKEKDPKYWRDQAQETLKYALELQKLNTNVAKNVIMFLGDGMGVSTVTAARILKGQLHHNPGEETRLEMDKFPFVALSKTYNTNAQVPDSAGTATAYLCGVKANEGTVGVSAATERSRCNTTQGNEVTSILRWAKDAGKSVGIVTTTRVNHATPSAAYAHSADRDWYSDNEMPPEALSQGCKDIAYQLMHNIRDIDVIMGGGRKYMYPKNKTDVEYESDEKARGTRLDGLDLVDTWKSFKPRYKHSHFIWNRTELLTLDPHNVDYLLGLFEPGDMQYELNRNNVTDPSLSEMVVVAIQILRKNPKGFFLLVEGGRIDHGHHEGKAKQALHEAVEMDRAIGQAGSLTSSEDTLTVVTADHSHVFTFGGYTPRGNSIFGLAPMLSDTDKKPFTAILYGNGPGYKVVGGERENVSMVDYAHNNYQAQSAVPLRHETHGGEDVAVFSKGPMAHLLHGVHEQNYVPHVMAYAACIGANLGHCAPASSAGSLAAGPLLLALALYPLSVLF
# MT1-MMP txn act = MT1-MMP promoter transcription activation; HT1080 MT1-MMP promoter luciferase reporter, luminescence, overnight; active compounds read high; activation factor at 10 µM; actives 0.16% (n = 86,000);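 active = activation factor of at least 2 for MT1-MMP transcription at 10 µM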
# AP complement = orthogonal test for alternative complement pathway inhibitors. Human serum alternative complement pathway, LPS-coated ELISA, C3 deposition; tested in compound mixtures. inhibition, % at 5 µM. actives 0.08% (n = 62,000). AID 1235;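 active = inhibition above 30% in each of the two pooled mixtures holding the compound, so the lower value exceeds 30%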;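 also: 0% = serum in Mg-EGTA without compound and 100% = EDTA serum blank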
#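 Test system: human serum alternative complement pathway, C3 deposition on LPS-coated wells; also added: Plate-bound LPS; doses: 5 µM per compound in ten-compound mixtures; schedule: 1 h at 37 °C; detection: Anti-C3 ELISA, OD 450 nm; evaluation: percent inhibition of C3 deposition onto LPS; repeats: two pool placements per compound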
# SF-1 act = activates the human nuclear receptor SF-1; Q13285; CHO-K1 Gal4-SF-1 LBD luciferase reporter; % increase over DMSO SF-1-specific signal; activation, % at 10 µM; actives 1.9% (n = 65,000); AID 522;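 active = activation above the mean activation of all tested compounds plus 3 SD, cut at about 50% in these data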
#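 Test system: CHO-K1 cells with Gal4–hSF-1 LBD chimera plus Gal4-driven luciferase; Input: 4,000 cells/well; Compound: 10 µM only; Times: 20 h compound treatment, 37 °C; Measured by: steady-glow luciferase luminescence, read after 15 min reagent incubation; Measure: percent activation versus DMSO; Control set: DMSO and mock-transfected background; Replicates: one test per compound.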
# RORa activator = RORA (human) activation; AID 560; CHO-K1 Gal4-RORA LBD luciferase reporter, luminescence; percent increase over mock-subtracted basal signal; P35398; actives 1.5% (n = 65,000); activation, % at 10 µM;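 active = activation above the mean of all tested compounds plus 3 SD, cut at about 49% in these data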;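 also: 0% = DMSO-treated RORA cells and 100% = added signal equal to DMSO minus mock-transfected cells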
# Numbers without * were called inactive; x = not tested or not shown.
SMILES,Ec RNAP inh,TNAP act DEA,MT1-MMP txn act,AP complement,SF-1 act,RORa activator
COc1ccc2oc(C(=O)c3ccccc3)c(N)c2c1,x,x,2.1*,x,x,x
COc1ccc(-c2nc(-c3ccncc3)no2)cc1OC,6.3,1,1.5,-12.6,73.8*,67.6*
COC(=O)c1ccc(C(NC(=O)OCc2ccccc2)/C(C)=C/[C@@H](C)C(=O)N[C@@H](CO)Cc2ccccc2)cc1 (stereo partly drawn),x,x,1.1,x,x,x
Nc1cc(N)nc(SCc2cccnc2)n1,6.5,0.9,1.1,-4.0,-2.3,3.4
Cc1cc(-c2ccc(F)cc2)nc2cc(C(N)=O)nn12,6.2,0.9,1,-10.5,-4.1,-10.7
c1ccc(CCCc2nc(-c3ccccn3)no2)cc1,-3.4,0.9,1.1,-4.2,56.8*,50.3*
COc1ccc(OCc2ccc(C(=O)O)cc2)cc1,x,0.9,1.3,2.1,63.7*,16.6
O=C(NCCSc1ccccc1)c1cccnc1,4.4,0.9,1.6,-0.7,61.6*,78.4*
COc1ccc(OCCCC(=O)NC(C)c2ccccc2)cc1 (stereo not drawn),x,x,1.1,x,x,x
COCCNc1oc(-c2ccc(C)cc2)nc1C#N,2.5,0.9,1.6,-4.4,60.6*,48.4
O=C(NCc1cccs1)C1CCC(=O)N1C1CCCCC1 (stereo not drawn),5.0,0.9,1,16.7,8.5,-11.6
COc1ccc2nc3c(cc2c1)Cc1ccccc1-3,x,x,1,x,x,x
CCCSc1nnc(-c2c[nH]c3ccccc23)n1CC,8.7,0.9,1.2,8.6,6.3,2.4
CCCCNC(=O)c1cc2c(-c3ccc(Cl)cc3)nn(C)c2s1,-2.7,0.9,1.3,4.9,11.2,-14.2
CC1CCN(c2ccc(NC(=O)c3cccnc3)cc2)CC1,3.1,0.9,1.4,26.2,58.9*,48.5
Cc1ccc(NC(=O)c2cc(NC(=O)C3CC=CCC3C(=O)O)ccc2N2CCOCC2)cc1Cl (stereo not drawn),x,x,1.3,x,x,x
c1ccc(-c2noc(-c3ccccc3-c3ccccc3)n2)cc1,x,x,0.9,x,x,x
Clc1ccc(Nc2nc(-c3ccncc3)cs2)cc1,x,x,1.7,x,x,x
COC(=O)CCC(=O)c1oc2ccc(OC)cc2c1N,x,x,1.3,x,x,x
CCc1ccccc1Nc1ccc(C(=O)O)cc1N,2.1,0.9,1.6,-2.0,59.6*,14.9
CCOC(=O)c1cnn2c(C)cc(-c3ccc(F)cc3)nc12,x,0.9,1.5,0.1,27.9,67.7*
Cc1onc(-c2c(Cl)cccc2Cl)c1C(=O)N1CCCc2ccccc21,x,x,1.3,x,x,x
CCOC(=O)N1CCC(NC(=O)c2ccc3c(c2)sc2nc(-c4cccc(OC)c4)cn23)CC1,4.4,0.9,1.3,8.9,24.0,2.0
O=C(c1ccccc1)c1cc(F)c(N2CCOCC2)cc1Cl,4.8,0.9,1.1,12.3,4.7,-8.1
Nc1cc(C(=O)O)ccc1Nc1ccccc1,6.4,0.9,1.1,16.9,20.4,22.4
SMILES,Ec RNAP inh,TNAP act DEA,MT1-MMP txn act,AP complement,SF-1 act,RORa activator
COc1ccc(NC(=O)c2cc3ccccc3o2)cc1,11.1,0.9,1.1,-0.7,54.4*,53.1*
CCOC(=O)c1nnn(-c2nonc2N)c1-c1ccc(OC)cc1,-3.6,0.9,1.1,22.2,-5.1,13.7
Cc1ccc(-c2cc(C(=O)NCCN3CCOCC3)no2)cc1,0.8,0.9,1.2,-20.6,7.7,-7.5
COc1cccc(NC(=O)C2CCCN(S(=O)(=O)c3cccc4cccnc34)C2)c1 (stereo not drawn),8.0,0.8,1,-7.4,-4.3,5.4
c1ccc(CCn2nnnc2CN2CCCc3ccccc32)cc1,3.1,0.9,1.2,-4.9,21.0,50.6*
CCC(=O)Nc1cccc(-c2nnc(SCC(=O)c3ccccc3)n2C)c1,9.0,0.9,1.4,7.1,43.5,61.0*
COc1ccc(C(=O)c2oc3ccccc3c2N)cc1,-6.6,1,2.3*,-0.4,42.1,35.7
Cc1cc(NCCN2CCOCC2)n2ncc(-c3ccccc3)c2n1,-2.7,0.9,1.4,-11.9,90.9*,66.0*
O=C(COc1cccc2cccnc12)Nc1nccs1,4.2,0.9,1.3,5.9,48.0,74.9*
CCCNC(=O)c1cc(-c2ccc(Br)cc2)on1,4.2,0.9,1.5,15.2,57.8*,36.6
CCC/C=C(\CCC)C(NS(=O)(=O)c1ccccc1)c1ccc(C(F)(F)F)cc1 (stereo not drawn),x,x,1.2,x,x,x
CC(=O)Nc1cccc(NC(=O)c2oc3ccccc3c2C)c1,0.0,0.9,x,15.8,51.0*,48.5
CCCNS(=O)(=O)c1ccc(NC(=O)c2ccccn2)cc1,8.8,0.9,0.7,12.6,36.3,18.9
O=C(c1cc(-c2ccncc2)nc2ccccc12)N1CCN(S(=O)(=O)/C=C/c2ccccc2)CC1,x,x,1.2,x,x,x
COc1nc(C)ccc1-c1noc(-c2ccco2)n1,9.7,0.9,x,17.2,16.8,66.9*
c1ccc(Cc2nc(-c3ccccn3)no2)cc1,8.8,1,1.2,-2.6,23.2,61.2*
Cc1sc(NC(=O)c2ccc(Cl)s2)c(C(N)=O)c1C,2.8,0.9,2.2*,13.9,100.9*,65.5*
CCOC(=O)CCn1cc(F)c(=O)n(Cc2ccccc2)c1=O,-0.2,0.9,1.1,15.4,-6.6,6.8
COc1ccc(Nc2nccc3c2nnn3C)cc1,7.5,0.9,1.5,-15.4,35.3,52.7*
Cc1c(C(=O)Nc2ccc(-n3cnnn3)cc2)oc2ccccc12,9.9,0.9,1.2,-9.6,-0.3,21.9
CCOc1ccc(-c2noc(-c3ccncc3)n2)cc1OCC,6.9,0.9,1.1,17.5,17.6,-9.6
O=C1C(C=NCc2cccnc2)=C(O)c2ccccc21,1.1,1,0.9,3.7,45.1,53.0*
COCCNC(=O)c1cc(-c2cccs2)on1,10.8,0.9,1.2,-3.0,48.4,144.7*
O=C(Nc1cccnc1)c1cccnc1,3.4,1,1,x,9.9,-18.1
CC(C)(C)c1ccc(-c2conc2N)cc1,7.2,1,1,-8.4,51.6*,23.0
COc1ccccc1C1CN(c2ccc(F)cc2F)N=C1c1cccs1 (stereo not drawn),x,x,1,x,x,x
COc1ccc(CNC(=O)c2cc(-c3cccs3)on2)cc1,0.2,0.8,1.2,14.7,7.4,-2.7
O=C(Nc1ccc2ccccc2c1)c1cnccn1,3.6,0.9,0.6,13.2,31.1,56.9*
CC(C)(C)c1ccc(OCc2nc(-c3ccccn3)no2)c(Br)c1,7.5,0.9,0.9,1.8,71.1*,67.1*
CCOc1ccccc1NC(=S)NCc1ccco1,x,x,1,x,x,x
